Laboratory results from ChEMBL document CHEMBL5352501, “Catalytic Degraders Effectively Address Kinase Site Mutations in EML4-ALK Oncogenic Fusions” (J Med Chem, 2023).
Active and inactive are the calls of the source. The rule behind the calls is not given here.

Experiments:
[1] = test system: HepG2; assay: Induction of phospholipidosis in human HepG2 cells assessed as […] incubated for 48 hrs by Hoechst 33342 staining based imaging analysis; assay type: toxicity, cell-based; details: hepg2, 48 h
[2] = test system: HepG2; assay: Cytotoxicity against human HepG2 cells assessed as reduction in cell viability incubated for 48 hrs by Hoechst 33342 staining based imaging analysis; assay type: toxicity; details: hepg2, 48 h
[3] = test system: BaF3; assay: Antiproliferative activity against mouse Ba/F3 cells stably expressing HiBiT-tagged wild type EML4-ALK variant 3 assessed as cell growth inhibition incubated for 72 hrs by CellTiter-Glo assay; assay type: functional
Summary of the method: (§1)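 Ba/F3 cells stably expressing HiBiT-tagged EML4-ALK v3 (wild type or the named kinase-site mutant) were treated with compound for 72 h. Growth inhibition was reported as log GI50.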

[4] = test system: BaF3; assay type: functional; details: Mus musculus, time 72 hrs
[5] = test system: BaF3; assay: Antiproliferative activity against mouse Ba/F3 cells stably expressing HiBiT-tagged EML4-ALK variant 3 G1202R mutant assessed as cell growth inhibition incubated for 72 hrs by CellTiter-Glo assay; assay type: functional; summary of the method: as §1
[6] = test system: BaF3; assay type: functional; details: Mus musculus, time 72 hrs, read-out: pGI50 (converted)
[7] = test system: BaF3; assay: Antiproliferative activity against mouse Ba/F3 cells stably expressing HiBiT-tagged EML4-ALK variant 3 C1156Y mutant assessed as cell growth inhibition incubated for 72 hrs by CellTiter-Glo assay; assay type: functional; summary of the method: as §1
[8] = molecular target: Protein cereblon/ALK tyrosine kinase receptor/Echinoderm microtubule-associated protein-like 4 (Homo sapiens, UniProt Q9UM73+Q9HC35+Q96SW2); assay: PROTAC activity at human CRBN/HiBit-tagged wild type human EML4-ALK variant 3b expressed in mouse BaF3 cells assessed as induction of EML4-ALK variant 3b fusion protein degradation incubated for 4 hrs by Nano-Glo HiBiT assay; assay type: cell-based
[9] = molecular target: ALK tyrosine kinase receptor (Homo sapiens, UniProt Q9UM73); assay: Inhibition of N-terminal flag-tagged NanoLuc fused ALK kinase domain (1072 to 1410 residues) (unknown origin) expressed in mouse BaF3 cells assessed as reduction in BRET signal incubated for 2 hrs in presence of CPD-1571 tracer by NanoBRET assay; assay type: cell-based
[10] = molecular target: Protein cereblon/ALK tyrosine kinase receptor/Echinoderm microtubule-associated protein-like 4 (Homo sapiens, UniProt Q9UM73+Q9HC35+Q96SW2, G1202R); assay: PROTAC activity at human CRBN/EML4-ALK variant 3b G1202R mutant expressed in mouse BaF3 cells assessed as induction of EML4-ALK fusion protein degradation incubated for 4 hrs by Nano-Glo HiBiT assay; assay type: cell-based
[11] = Microsomal stability in human liver microsomes assessed as intrinsic clearance at 1 uM and measured upto 60 mins in presence of NADPH by LC-MS/MSC analysis; assay type: ADME, Microsome; details: read-out: CLH
[12] = Oral bioavailability in C57BL/J6 mouse at 10 mg/kg and measured upto 24 hrs by LC-MS/MS analysis; assay type: ADME, organism-based; details: in vivo
Summary of the method: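 Mouse PK was run with both oral and intravenous dosing, with 10 mg/kg as the study dose. Oral bioavailability was derived from comparing the two routes.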

[13] = test system: Erythrocyte; assay: Hemolytic activity in human RBC assessed as hemolysis incubated for 45 mins by absorbance based microplate reader analysis; assay type: toxicity, cell-based; details: 0.75 h
[14] = test system: Erythrocyte; assay: Hemolytic activity in mouse RBC assessed as hemolysis incubated for 45 mins by absorbance based microplate reader analysis; assay type: toxicity, cell-based; details: 0.75 h
[15] = molecular target: T1, Aurora kinase A (Homo sapiens) (UniProt O14965); assay: Induction of AURKA degradation in human MOLT-4 cells incubated for 6 hrs by MS based proteomics analysis; assay type: cell-based
T1 sequence (whole entry): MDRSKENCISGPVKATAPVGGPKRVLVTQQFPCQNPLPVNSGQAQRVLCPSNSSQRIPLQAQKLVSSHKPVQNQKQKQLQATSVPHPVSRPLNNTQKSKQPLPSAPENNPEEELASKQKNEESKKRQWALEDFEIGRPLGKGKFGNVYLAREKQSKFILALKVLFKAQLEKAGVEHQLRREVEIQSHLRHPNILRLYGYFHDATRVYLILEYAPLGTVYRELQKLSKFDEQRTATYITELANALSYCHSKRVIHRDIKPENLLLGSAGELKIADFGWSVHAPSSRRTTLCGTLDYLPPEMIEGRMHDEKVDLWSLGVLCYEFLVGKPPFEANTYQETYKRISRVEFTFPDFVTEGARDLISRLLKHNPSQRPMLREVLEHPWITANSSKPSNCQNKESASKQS

[16] = molecular target: Tyrosine-protein kinase Fer (Homo sapiens) (UniProt P16591); assay: Induction of FER degradation in human MOLT-4 cells incubated for 6 hrs by MS based proteomics analysis; assay type: cell-based
[17] = molecular target: T2, Serine/threonine-protein kinase ULK1 (Homo sapiens) (UniProt O75385); assay: Induction of ULK1 degradation in human MOLT-4 cells incubated for 6 hrs by MS based proteomics analysis; assay type: cell-based
T2 sequence (whole entry): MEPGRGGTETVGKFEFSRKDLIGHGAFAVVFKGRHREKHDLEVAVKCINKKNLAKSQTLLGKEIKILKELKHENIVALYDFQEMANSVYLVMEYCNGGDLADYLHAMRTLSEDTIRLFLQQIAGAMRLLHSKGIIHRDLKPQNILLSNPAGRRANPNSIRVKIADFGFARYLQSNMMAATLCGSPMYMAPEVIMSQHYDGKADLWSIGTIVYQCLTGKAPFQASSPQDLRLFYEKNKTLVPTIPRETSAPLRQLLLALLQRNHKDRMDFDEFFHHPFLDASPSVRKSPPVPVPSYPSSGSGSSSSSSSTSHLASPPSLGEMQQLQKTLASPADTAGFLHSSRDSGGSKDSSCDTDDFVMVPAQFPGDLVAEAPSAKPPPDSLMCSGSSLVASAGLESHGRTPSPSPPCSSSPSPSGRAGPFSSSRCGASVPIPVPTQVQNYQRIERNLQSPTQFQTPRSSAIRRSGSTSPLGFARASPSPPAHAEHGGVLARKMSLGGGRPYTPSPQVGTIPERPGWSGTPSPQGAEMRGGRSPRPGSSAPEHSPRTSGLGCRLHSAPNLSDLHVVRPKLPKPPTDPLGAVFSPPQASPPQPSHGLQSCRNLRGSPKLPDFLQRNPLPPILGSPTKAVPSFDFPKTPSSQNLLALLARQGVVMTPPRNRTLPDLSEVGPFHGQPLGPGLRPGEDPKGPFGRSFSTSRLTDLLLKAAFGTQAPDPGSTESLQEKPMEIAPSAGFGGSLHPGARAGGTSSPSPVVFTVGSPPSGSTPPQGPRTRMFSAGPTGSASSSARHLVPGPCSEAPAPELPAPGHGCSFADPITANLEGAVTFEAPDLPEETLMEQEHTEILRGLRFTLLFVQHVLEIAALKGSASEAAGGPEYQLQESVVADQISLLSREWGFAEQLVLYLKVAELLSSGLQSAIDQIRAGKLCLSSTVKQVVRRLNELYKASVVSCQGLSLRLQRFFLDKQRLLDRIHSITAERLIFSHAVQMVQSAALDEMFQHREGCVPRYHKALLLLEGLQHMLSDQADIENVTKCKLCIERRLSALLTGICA

[18] = molecular target: Protein-tyrosine kinase 2-beta (Homo sapiens) (UniProt Q14289); assay: Induction of PTK2B degradation in human MOLT-4 cells incubated for 6 hrs by MS based proteomics analysis; assay type: cell-based
[19] = molecular target: Ribosomal protein S6 kinase alpha-1 (Homo sapiens) (UniProt Q15418); assay: Induction of RSK1 degradation in human MOLT-4 cells incubated for 6 hrs by MS based proteomics analysis; assay type: cell-based
[20] = test system: Protein cereblon/ALK tyrosine kinase receptor/Echinoderm microtubule-associated protein-like 4 (Homo sapiens), Q9UM73+Q9HC35+Q96SW2 [UNDEFINED MUTATION]; assay: PROTAC activity at human CRBN/HiBit-tagged EML4-ALK variant 3b G1202R mutant expressed in mouse BaF3 cells assessed as induction of EML4-ALK variant 3b fusion protein degradation at 2 uM incubated for 4 hrs by Nano-Glo HiBiT assay relative to control; assay type: cell-based
Summary of the method: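 Ba/F3 cells stably expressing humanized CRBN and HiBiT-tagged EML4-ALK v3 (WT or mutant) were treated for 4 h. Remaining fusion protein was quantified by HiBiT bioluminescence relative to control.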

[21] = test system: Mus musculus; assay type: functional, organism-based; details: BALB/c, BaF3, dose 10.0 mg/kg, route po, time 14.0 day
[22] = test system: Mus musculus; assay type: functional, organism-based; details: BALB/c, BaF3, dose 10.0 mg/kg, route po, time 14.0 day; remark: listed apart in the source
[23] = test system: BaF3; assay type: functional; details: Mus musculus, dose 10.0 mg/kg, route po, time 14.0 day

Chain of Protein cereblon/ALK tyrosine kinase receptor/Echinoderm microtubule-associated protein-like 4 (Homo sapiens, UniProt Q9UM73+Q9HC35+Q96SW2) (Q96SW2 whole entry, change not shown, the tested form may be a part): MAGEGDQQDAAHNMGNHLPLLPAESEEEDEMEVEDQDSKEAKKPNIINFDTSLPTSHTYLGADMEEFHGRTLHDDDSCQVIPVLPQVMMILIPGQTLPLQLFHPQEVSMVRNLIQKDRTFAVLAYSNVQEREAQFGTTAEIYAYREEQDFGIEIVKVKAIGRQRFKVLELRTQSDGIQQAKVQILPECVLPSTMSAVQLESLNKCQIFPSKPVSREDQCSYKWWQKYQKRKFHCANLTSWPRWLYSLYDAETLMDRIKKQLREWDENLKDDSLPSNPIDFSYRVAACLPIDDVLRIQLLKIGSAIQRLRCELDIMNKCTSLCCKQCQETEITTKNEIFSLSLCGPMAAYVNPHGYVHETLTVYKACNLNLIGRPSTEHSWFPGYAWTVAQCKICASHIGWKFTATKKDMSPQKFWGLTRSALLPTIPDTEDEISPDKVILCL
Chain of Protein cereblon/ALK tyrosine kinase receptor/Echinoderm microtubule-associated protein-like 4 (Homo sapiens, UniProt Q9UM73+Q9HC35+Q96SW2) (Q9HC35 whole entry, change not shown, the tested form may be a part): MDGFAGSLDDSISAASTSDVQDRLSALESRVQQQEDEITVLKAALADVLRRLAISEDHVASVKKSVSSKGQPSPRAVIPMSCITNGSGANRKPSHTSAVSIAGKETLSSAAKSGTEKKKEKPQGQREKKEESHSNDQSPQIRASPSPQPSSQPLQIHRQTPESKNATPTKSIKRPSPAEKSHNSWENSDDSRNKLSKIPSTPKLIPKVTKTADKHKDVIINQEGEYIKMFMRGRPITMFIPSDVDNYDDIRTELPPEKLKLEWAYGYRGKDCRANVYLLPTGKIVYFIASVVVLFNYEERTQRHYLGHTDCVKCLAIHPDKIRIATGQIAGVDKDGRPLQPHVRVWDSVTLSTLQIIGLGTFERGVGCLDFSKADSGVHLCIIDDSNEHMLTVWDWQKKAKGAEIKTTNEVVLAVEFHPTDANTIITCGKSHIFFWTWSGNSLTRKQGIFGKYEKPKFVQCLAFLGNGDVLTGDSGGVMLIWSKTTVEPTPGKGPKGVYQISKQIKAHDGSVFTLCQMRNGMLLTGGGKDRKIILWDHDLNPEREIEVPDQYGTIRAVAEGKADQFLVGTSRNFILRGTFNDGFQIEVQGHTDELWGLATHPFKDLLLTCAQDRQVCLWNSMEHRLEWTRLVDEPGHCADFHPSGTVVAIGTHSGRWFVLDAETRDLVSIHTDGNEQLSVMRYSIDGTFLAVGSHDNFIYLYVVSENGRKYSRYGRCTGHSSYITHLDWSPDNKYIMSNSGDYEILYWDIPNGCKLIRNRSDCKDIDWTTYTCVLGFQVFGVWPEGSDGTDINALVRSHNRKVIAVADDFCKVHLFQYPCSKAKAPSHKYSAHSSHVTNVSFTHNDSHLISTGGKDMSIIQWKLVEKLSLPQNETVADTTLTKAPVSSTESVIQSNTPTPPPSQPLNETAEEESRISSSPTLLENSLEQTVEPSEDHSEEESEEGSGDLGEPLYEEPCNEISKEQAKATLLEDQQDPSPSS
Chain of Protein cereblon/ALK tyrosine kinase receptor/Echinoderm microtubule-associated protein-like 4 (Homo sapiens, UniProt Q9UM73+Q9HC35+Q96SW2) (Q9UM73 19-1620 limits assumed, change not shown): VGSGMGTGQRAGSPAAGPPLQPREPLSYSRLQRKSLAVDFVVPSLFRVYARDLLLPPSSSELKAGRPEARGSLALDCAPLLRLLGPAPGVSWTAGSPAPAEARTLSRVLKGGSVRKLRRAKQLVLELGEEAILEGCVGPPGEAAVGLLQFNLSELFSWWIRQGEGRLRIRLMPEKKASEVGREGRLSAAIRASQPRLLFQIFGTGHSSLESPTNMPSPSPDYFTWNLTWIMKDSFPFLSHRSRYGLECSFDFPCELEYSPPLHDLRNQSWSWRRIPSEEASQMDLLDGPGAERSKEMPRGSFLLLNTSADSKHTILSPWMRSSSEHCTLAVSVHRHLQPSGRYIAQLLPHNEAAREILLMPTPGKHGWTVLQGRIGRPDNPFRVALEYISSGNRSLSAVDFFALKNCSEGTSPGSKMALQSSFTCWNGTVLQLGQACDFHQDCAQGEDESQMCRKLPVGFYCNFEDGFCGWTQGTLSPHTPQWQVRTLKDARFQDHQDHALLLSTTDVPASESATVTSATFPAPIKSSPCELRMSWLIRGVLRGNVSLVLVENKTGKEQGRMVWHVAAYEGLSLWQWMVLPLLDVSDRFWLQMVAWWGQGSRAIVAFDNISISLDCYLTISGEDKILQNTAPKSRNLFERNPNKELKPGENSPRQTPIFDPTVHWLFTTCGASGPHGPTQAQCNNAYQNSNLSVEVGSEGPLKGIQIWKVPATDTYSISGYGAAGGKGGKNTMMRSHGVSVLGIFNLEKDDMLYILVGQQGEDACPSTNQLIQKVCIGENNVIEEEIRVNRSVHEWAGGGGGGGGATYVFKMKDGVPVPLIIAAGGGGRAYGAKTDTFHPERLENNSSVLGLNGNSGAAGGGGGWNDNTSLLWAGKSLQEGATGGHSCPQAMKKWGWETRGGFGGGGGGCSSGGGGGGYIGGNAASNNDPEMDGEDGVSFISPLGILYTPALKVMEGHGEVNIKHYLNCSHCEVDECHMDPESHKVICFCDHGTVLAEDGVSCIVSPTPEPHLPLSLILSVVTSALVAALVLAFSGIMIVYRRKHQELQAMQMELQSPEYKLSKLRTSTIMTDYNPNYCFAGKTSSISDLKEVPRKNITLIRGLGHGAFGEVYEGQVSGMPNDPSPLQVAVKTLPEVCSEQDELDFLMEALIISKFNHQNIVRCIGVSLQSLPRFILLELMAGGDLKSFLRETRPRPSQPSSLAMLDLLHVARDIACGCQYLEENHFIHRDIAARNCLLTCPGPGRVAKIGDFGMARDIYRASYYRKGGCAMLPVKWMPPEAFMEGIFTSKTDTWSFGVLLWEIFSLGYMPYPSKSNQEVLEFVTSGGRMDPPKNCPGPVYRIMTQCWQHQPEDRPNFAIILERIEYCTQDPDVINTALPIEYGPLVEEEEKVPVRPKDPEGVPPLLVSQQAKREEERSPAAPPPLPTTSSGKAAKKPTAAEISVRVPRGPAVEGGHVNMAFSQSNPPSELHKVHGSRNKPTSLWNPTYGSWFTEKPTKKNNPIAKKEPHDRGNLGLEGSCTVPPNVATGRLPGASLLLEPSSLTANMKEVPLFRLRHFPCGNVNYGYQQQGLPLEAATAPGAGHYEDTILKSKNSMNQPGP
Chain of ALK tyrosine kinase receptor (Q9UM73 whole entry, the tested form may be a part): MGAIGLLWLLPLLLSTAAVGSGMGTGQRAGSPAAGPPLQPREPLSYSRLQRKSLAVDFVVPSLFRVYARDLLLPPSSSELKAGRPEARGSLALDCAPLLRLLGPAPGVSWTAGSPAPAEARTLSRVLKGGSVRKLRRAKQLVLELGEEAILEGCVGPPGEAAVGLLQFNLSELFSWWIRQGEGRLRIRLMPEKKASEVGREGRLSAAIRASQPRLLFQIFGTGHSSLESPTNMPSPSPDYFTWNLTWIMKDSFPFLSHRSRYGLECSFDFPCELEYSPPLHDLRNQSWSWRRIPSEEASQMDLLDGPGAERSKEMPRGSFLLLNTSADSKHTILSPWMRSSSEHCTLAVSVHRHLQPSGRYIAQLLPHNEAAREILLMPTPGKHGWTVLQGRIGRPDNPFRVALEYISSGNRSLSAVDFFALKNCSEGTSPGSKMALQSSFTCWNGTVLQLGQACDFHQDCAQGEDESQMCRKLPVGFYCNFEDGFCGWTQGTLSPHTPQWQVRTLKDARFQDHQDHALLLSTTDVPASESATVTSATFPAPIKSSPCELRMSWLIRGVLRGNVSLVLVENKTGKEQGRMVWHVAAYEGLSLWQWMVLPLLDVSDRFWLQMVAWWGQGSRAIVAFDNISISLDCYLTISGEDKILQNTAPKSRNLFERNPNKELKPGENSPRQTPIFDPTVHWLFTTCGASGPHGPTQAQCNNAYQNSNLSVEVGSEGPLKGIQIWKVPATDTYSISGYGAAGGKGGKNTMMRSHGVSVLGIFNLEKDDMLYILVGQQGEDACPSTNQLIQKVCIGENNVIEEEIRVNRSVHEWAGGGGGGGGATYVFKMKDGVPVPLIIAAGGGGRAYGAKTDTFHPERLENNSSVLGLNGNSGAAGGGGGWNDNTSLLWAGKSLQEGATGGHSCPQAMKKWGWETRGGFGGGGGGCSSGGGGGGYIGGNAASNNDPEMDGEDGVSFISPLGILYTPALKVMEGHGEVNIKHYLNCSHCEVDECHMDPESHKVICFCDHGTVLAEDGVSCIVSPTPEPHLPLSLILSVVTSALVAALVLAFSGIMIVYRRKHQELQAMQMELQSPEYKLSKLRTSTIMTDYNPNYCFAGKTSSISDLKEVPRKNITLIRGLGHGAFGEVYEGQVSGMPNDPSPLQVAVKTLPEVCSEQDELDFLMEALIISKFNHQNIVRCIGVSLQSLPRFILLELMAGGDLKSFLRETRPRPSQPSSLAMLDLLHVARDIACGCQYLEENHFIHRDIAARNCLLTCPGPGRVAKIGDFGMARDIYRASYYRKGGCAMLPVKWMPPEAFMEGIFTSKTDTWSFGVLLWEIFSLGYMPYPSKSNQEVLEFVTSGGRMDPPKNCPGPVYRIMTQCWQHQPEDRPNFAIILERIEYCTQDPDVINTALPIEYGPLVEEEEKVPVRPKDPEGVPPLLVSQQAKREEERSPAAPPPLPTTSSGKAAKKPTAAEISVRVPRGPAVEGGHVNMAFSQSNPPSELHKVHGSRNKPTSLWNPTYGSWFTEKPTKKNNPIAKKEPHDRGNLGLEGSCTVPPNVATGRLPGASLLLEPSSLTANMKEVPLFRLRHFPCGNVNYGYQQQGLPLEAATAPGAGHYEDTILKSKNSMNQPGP

Question: With `Cc1cc(Nc2ncc(Cl)c(Nc3ccccc3S(=O)(=O)C(C)C)n2)c(OC(C)C)cc1C1CCNCC1` [CERITINIB] as the compound, how does the Activity [1] read?
Answer: Non-Toxic

Question: And the Activity [2]?
Answer: Non-Toxic

Question: What about the GI50 [3] of the same compound?
Answer: 0.2 µM

Question: What about the GI50 [4] of the same compound?
Answer: 0.158 µM

Question: And the GI50 [5]?
Answer: 2 µM

Question: And the GI50 [6]?
Answer: 0.501 µM

Question: And the GI50 [7]?
Answer: 0.316 µM

Question: Which DC50 [8] does the source give for `COc1cc(C2CCN(CCCC#Cc3cccc4c3CN(C3CCC(=O)NC3=O)C4=O)CC2)c(C)cc1Nc1ncc(Cl)c(Nc2ccccc2S(=O)(=O)C(C)C)n1` (centres undefined) here?
Answer: 0.0066 µM

Question: And the IC50 [9]?
Answer: 0.542 µM

Question: And the DC50 [10]?
Answer: 0.043 µM

Question: And the microsomal CLint at 1 µM [11]?
Answer: 10.5 µL/min/mg

Question: And the F [12]?
Answer: 9%

Question: And the Activity [13]?
Answer: Non-Toxic

Question: And the Activity [14]?
Answer: Non-Toxic

Question: What about the Activity [15] of the same compound?
Answer: Active

Question: What about the Activity [16] of the same compound?
Answer: Active

Question: And the Activity [17]?
Answer: Active

Question: What about the Activity [18] of the same compound?
Answer: Active

Question: What about the Activity [19] of the same compound?
Answer: Active

Question: Which GI50 [3] does the source give for `CCc1cc2c(cc1N1CCC(N3CCOCC3)CC1)C(C)(C)c1[nH]c3cc(C#N)ccc3c1C2=O` [ALECTINIB] here?
Answer: 0.0126 µM

Question: What about the GI50 [4] of the same compound?
Answer: 0.0794 µM

Question: What about the GI50 [5] of the same compound?
Answer: 0.398 µM

Question: What about the GI50 [6] of the same compound?
Answer: 0.501 µM

Question: What about the GI50 [7] of the same compound?
Answer: 0.0794 µM

Question: With `Cc1cc(Nc2ncc(Cl)c(Nc3ccccc3S(=O)(=O)C(C)C)n2)c(OC(C)C)cc1C1CCN(CCOCCOCCNC(=O)CNc2cccc3c2C(=O)N(C2CCC(=O)NC2=O)C3=O)CC1` (centres undefined) as the compound, how does the DC50 [8] read?
Answer: 0.289 µM

Question: What about the Activity [20] of the same compound?
Answer: < 50%

Question: And the IC50 [9]?
Answer: 0.971 µM

Question: Which GI50 [3] does the source give for `C[C@H]1Oc2cc(cnc2N)-c2c(nn(C)c2C#N)CN(C)C(=O)c2ccc(F)cc21` [LORLATINIB] here?
Answer: 0.00316 µM

Question: What about the GI50 [4] of the same compound?
Answer: 0.0501 µM

Question: What about the GI50 [5] of the same compound?
Answer: 0.1 µM

Question: What about the GI50 [6] of the same compound?
Answer: 0.501 µM

Question: And the GI50 [7]?
Answer: 0.0398 µM

Question: And the Activity [21]?
Answer: Active

Question: And the Activity [22]?
Answer: Active

Question: What about the Activity [23] of the same compound?
Answer: inactive

Question: For `COc1cc(C2CCN(CC3CN(c4ccc5c(c4)CN(C4CCC(=O)NC4=O)C5=O)C3)CC2)c(C)cc1Nc1ncc(Cl)c(Nc2ccccc2S(=O)(=O)C(C)C)n1` (centres undefined), which microsomal CLint at 1 µM [11] is on record?
Answer: 25.2 µL/min/mg

Question: With `COc1cc(C2CCN(CC3CN(c4ccc5c(c4)C(=O)N(C4CCC(=O)N(C)C4=O)C5=O)C3)CC2)c(C)cc1Nc1ncc(Cl)c(Nc2ccccc2S(=O)(=O)C(C)C)n1` (centres undefined) as the compound, how does the GI50 [3] read?
Answer: 0.0158 µM

Question: What about the GI50 [4] of the same compound?
Answer: 0.0158 µM

Question: What about the GI50 [5] of the same compound?
Answer: 0.126 µM

Question: What about the GI50 [6] of the same compound?
Answer: 0.126 µM

Question: What about the GI50 [7] of the same compound?
Answer: 0.0398 µM

Question: Which results are given for `COc1cc(C2CCN(CCCCCC#Cc3cccc4c3CN(C3CCC(=O)NC3=O)C4=O)CC2)c(C)cc1Nc1ncc(Cl)c(Nc2ccccc2S(=O)(=O)C(C)C)n1` (centres undefined)?
Answer: microsomal CLint at 1 µM [11]: 5.4 µL/min/mg; Activity [13]: Toxic; Activity [14]: Toxic
